Bioassay records: PubChem BioAssay, several laboratories
MC4R ag barr = activates human MC4R beta-arrestin recruitment. P32245. U2OS MC4R beta-arrestin complementation, luminescence; percent of melanotan II response, DMSO zero. activation, % at 8.9 µM. hit rate 0.98% among 360,000. AID 540308;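 active means activation above a per-plate cutoff, the mean activation of sample wells on that plate plus 3 SD, cut at about 8% in these data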
NR2E3 ag-1 = NR2E3 (human) agonism. Q9Y5X4. AID 2300. GST-NR2E3/biotin-RetCOR TR-FRET, 1536-well. inhibition of corepressor binding, % at 4.78 µM. hit rate 0.12% among 320,000;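 active means percent inhibition above the cutoff of mean plus 3 SD of all tested compounds, set per screening campaign, cut at about 20% in these data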;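 further: 0% = DMSO wells and 100% = biotin wells as full block of FRET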
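Test system – NR2E3–RetCOR corepressor complex · Quantity – NR2E3 fusion 1.35 nM · Buffer or medium – Tris pH 7.5 · Incubation – Compound–protein incubation for 5 h at 4 °C · Technique – TR-FRET, Eu(K)-anti-GST donor, streptavidin-D2 acceptor, ex 340, em 617/671 nm · Evaluation – percent inhibition of 671/617 nm emission ratio versus biotin and DMSO controls · Plate – 1536-well format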
PG9 binder = PG9 antibody binding by small molecule; TR-FRET gp120-PG9 antibody binding; inhibition, % at 6.7 µM; hit rate 0.43% among 360,000; in the data active means inhibition above about 8.5%
NR2E3 ag-2 = agonists of human NR2E3 nuclear receptor. Q9Y5X4. CHO-S Gal4-NCOR/VP16-NR2E3 two-hybrid, luciferase. inhibition of corepressor binding, % at 3.98 µM. hit rate 0.35% among 360,000. AID 602229;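 active means inhibition above the mean of all tested compounds plus 3 SD, cut at about 70% in these data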;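 further: 0% = DMSO with NR2E3 transfected cells and 100% = cells lacking NR2E3 construct; higher means lower luciferase signal from less NR2E3 corepressor binding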
NR1D1 modulator = modulators of human Rev-erb alpha DNA binding; AID 1259318; activity, % at 10 µM; P20393; Rev-erbα–FITC-DNA binding, fluorescence polarization, 90 min; hit rate 0.79% among 370,000;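 active means activity above about 14%, limit read from the data; passing the limit was not always enough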;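 further: 0% = DMSO wells with 35 nM protein and 100% = DMSO wells with 750 nM protein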
Target sequence (P20393 whole entry, looked up): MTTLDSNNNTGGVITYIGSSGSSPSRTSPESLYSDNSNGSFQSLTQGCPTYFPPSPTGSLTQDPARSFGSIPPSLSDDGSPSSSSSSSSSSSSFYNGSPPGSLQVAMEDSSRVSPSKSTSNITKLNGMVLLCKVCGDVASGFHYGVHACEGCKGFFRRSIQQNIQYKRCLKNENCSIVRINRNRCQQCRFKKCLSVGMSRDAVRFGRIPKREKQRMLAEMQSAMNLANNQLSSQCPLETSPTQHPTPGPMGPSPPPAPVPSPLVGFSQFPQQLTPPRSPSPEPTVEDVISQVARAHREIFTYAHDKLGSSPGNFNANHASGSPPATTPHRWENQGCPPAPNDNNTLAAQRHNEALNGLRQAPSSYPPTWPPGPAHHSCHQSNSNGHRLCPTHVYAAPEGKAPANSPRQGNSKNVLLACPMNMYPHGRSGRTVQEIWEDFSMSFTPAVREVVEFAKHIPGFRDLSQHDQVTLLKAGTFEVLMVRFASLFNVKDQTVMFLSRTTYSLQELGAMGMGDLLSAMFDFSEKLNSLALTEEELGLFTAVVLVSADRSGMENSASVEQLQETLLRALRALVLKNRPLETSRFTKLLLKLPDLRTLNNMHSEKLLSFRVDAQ
MC4R antagonist = human MC4R antagonism in cAMP assay; MC4R-expressing cells, MTII-stimulated cAMP, LANCE TR-FRET; inhibition, % at 6.5 µM; hit rate 0.48% among 360,000; AID 540295;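 active means inhibition above its plate's cutoff, the mean of tested wells on that plate plus 3 SD, cut at about 29% in these data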;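 further: 0% = Melanotan II alone and 100% = Melanotan II plus saturating MCL0020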
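Material: human MC4R-expressing U2OS cells. Probe or stimulus: Melanotan II challenge. Dosing: 6.5 µM single dose. Times: 30-min compound, 1-h challenge, 1-h detection, room temperature. Technique: TR-FRET with Eu-cAMP and labeled anti-cAMP, 671 nm. Replication: singlicate.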
NR1D1 mod conf = confirmation of modulators of human Rev-erb alpha DNA binding. shares compounds with NR1D1 modulator. Rev-erb alpha FITC-DNA binding, fluorescence polarization, 90 min. activation, % at 25 µM. hit rate 61% among 3,000;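 active means activation at or above a set limit, or at least 3 SD above the negative control mean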;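 further: 0% = 35 nM protein with DMSO and 100% = 750 nM protein high control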
RORg counter = counter-screen for Rev-erb alpha modulators: RORgamma DNA binding | purified RORgamma protein-FITC-DNA binding, fluorescence polarization | IC50, µM | shares compounds with NR1D1 modulator | hit rate 8% among 910 | AID 1259320;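 active means Compounds whose fitted half-maximal concentration for disrupting protein-DNA binding is below 10 micromolar; the record names Rev-erb in its text, so the target is in doubt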
Starred values were filed as active, the others as inactive; i = inactive; nt = no result given. An excerpt weighted towards active compounds, which were near 2.7% of everything screened.

SMILES	MC4R ag barr	NR2E3 ag-1	PG9 binder	NR2E3 ag-2	NR1D1 modulator	MC4R antagonist	NR1D1 mod conf	RORg counter
O=C(c1ccco1)N1C(=O)c2cccc3cccc1c23	0.1	-1.3	0.3	-13.2	-3.2	6.3	nt	nt
O=c1c2cc(F)ccc2[nH]c(=S)n1Cc1ccc(F)cc1	-1.7	4.5	1.1	-54.9	57.0*	4.6	17.3*	nt
CC1=CC2=NC(=O)/C(=C\c3cccn3CCOc3ccccc3C)C(=N)N2O1	3.4	2.7	-1.0	17.0	2.5	14.5	nt	nt
CCCCNC(=O)N1CCN(Cc2cccc(F)c2)CC1	1.3	0.9	-0.6	0.9	2.0	-3.7	nt	nt
O=c1c2ccccc2ncn1CCCSc1ccccc1	-0.3	5.4	0.8	-8.2	7.2	-2.6	nt	nt
O=C(CSc1nc2c(c(C(F)(F)F)n1)CCc1ccccc1-2)NCc1ccc(F)cc1	0.4	0.5	-0.5	0.8	59.9*	2.8	13.2	nt
COc1ccc2nc(SCC(C)=O)c(C#N)cc2c1	-1.6	-0.7	-11.9	-74.4	15.3	-13.3	nt	nt
C/C(=N\NC(=S)Nc1cccc(C)c1)c1cccc(N)c1	-3.0	0.0	-0.3	-39.5	-0.1	2.1	nt	nt
CNc1cnn(-c2ccccc2)c(=O)c1Cl	-0.5	3.3	3.5	-23.6	2.4	2.6	nt	nt
Cn1c(SCC(=O)Nc2ccccc2F)nnc1-c1cc2ccccc2o1	-1.9	0.9	0.1	-4.8	25.5*	1.3	15.7	nt
COc1ccc(-c2nc3ccc(Br)cn3c2Cc2ccccc2C(F)(F)F)cc1OC	nt	nt	-1.4	4.9	15.8*	nt	7.1	nt
Cc1occc1C(=O)Nc1nccs1	-1.7	-1.9	-0.7	-4.2	-0.6	5.9	nt	nt
COc1ccc(C(=O)Nc2ccc(NC(=O)c3cccc(OC)c3)cn2)cc1	-0.6	-1.3	7.2	-66.8	18.4*	4.0	14.4	nt
CCc1ccc(NC(=S)NC(=O)c2c(-c3ccccc3Cl)noc2C)cc1	-1.3	-0.8	-0.5	-5.8	2.4	24.4	nt	nt
COc1ccccc1C(=O)NC(=O)CSc1nnc(N)s1	-1.1	1.8	-1.6	7.9	-3.8	-3.0	nt	nt
COc1ccccc1N1CCN(C(=O)[C@H](C)NS(=O)(=O)c2ccc3c(c2)OCCCO3)CC1	-2.5	nt	0.1	-33.4	4.3	10.5	nt	nt
N#CCSc1nc(N)c(C#N)c(C2CCCCC2)c1C#N	5.3	-0.3	0.0	15.8	-3.7	-6.1	nt	nt
O=C(c1cccs1)N1C(=O)c2cccc3cccc1c23	1.8	2.4	-1.1	-2.3	51.0*	9.1	42.5*	>40
O=C1CN(C(=O)c2ccc(F)c(S(=O)(=O)N3CCOCC3)c2)c2ccccc2N1	-0.5	1.0	0.3	0.0	2.6	6.3	nt	nt
O=C(Nc1nnc(C2CCCCC2)s1)c1ccc(Br)s1	-0.4	-1.9	0.9	-31.4	95.4*	1.8	81.7*	>40
CCCCN1C(=O)/C(=C/C=C2/CC(C)(C)CN2C)SC1=S	-2.0	-1.2	-0.8	-98.8	83.6*	-0.4	94.5*	9.78*
CC(=O)Nc1ccc(O)c(-c2nc3ccccc3s2)c1	0.6	4.3	2.4	-53.8	230.7*	8.5	384.6*	>40
Cc1cc(OC(C)C(=O)NCc2cccnc2)c2c(C)c(Cc3ccccc3)c(=O)oc2c1 (centres undefined)	2.2	-3.4	-3.3	-39.6	106.6*	13.6	104.5*	>40
CN(c1ccc(C(=O)NCCSCc2ccc(Cl)cc2)cc1)S(=O)(=O)c1ccccc1	-2.5	2.3	-0.7	0.2	2.8	10.8	nt	nt
CCc1ccc(/C=C2/SC(=S)N(CCCC(=O)Nc3cccc(C(=O)O)c3)C2=O)cc1	-0.2	nt	-1.3	-30.2	-13.0	4.5	nt	nt
SMILES	MC4R ag barr	NR2E3 ag-1	PG9 binder	NR2E3 ag-2	NR1D1 modulator	MC4R antagonist	NR1D1 mod conf	RORg counter
CC(=O)Nc1ccc(NC(=O)COC(=O)C2(c3ccc(Cl)cc3)CCCC2)cc1	-0.7	0.1	1.8	-25.0	5.0	2.0	nt	nt
O=c1oc2ccccc2c(O)c1CN1CCCCC1	2.1	0.9	-1.0	12.4	-1.6	17.7	nt	nt
CCOC(=O)N1CCN(c2nc(-c3cccs3)cc(C(F)(F)F)n2)CC1	-3.0	-4.0	2.4	-3.7	22.5*	3.8	9.1	nt
COC(=O)c1cccc(Cn2ccc3ccc(-c4ccc5ccn(C(=O)c6ccc(C)cc6)c5c4)cc32)c1	nt	nt	nt	nt	45.8*	nt	63.9*	>40
CC(=O)c1ccc(N2CCN(C(=S)Nc3cccc(F)c3)CC2)cc1	-1.3	-0.4	0.8	-9.0	28.9*	4.9	18.1*	nt
N#Cc1nc(-c2ccc(OCc3ccc(Cl)cc3)cc2)oc1N1CCOCC1	0.4	0.7	-0.9	3.5	37.5*	2.1	-3.4	nt
O=C(NCCCSc1ccccc1)c1ccc(=O)[nH]c1	-2.7	-0.1	-0.7	-11.1	1.1	-0.7	nt	nt
O=C(NCc1ccccn1)Nc1cc(Cl)cc(Cl)c1	-1.3	-1.4	-1.6	-5.9	0.4	3.0	nt	nt
O=C(NCC1CCCO1)c1cn(Cc2ccccc2)nc1-c1ccccc1 (centres undefined)	-1.3	3.0	1.1	-17.8	26.8*	7.9	-4.9	nt
COc1cc2c(cc1OC)C1(Nc3c-2c(C)nn3-c2ccccc2)C(=O)Nc2ccccc21 (centres undefined)	-0.6	5.2	-0.5	-9.2	18.3*	3.5	3.2	nt
N#CC1=C(SCC(N)=O)NC2=C(C(=O)c3ccccc32)C1c1ccc(Cl)cc1 (centres undefined)	0.8	-8.8	-1.4	-26.2	33.0*	3.8	54.4*	>40
CC(C)COc1ccc(C(=O)Nc2scc(-c3ccc(Cl)cc3Cl)c2C(N)=O)cc1	-0.4	0.8	-1.9	-9.3	31.5*	5.5	29.4*	nt
COCCn1c(=NC(=O)CCS(=O)(=O)c2ccccc2)sc2cc(C(=O)OC)ccc21	-0.3	4.5	1.8	-18.1	204.5*	6.9	137.3*	>40
COc1cccc(C2N(c3ccccn3)C(=O)C3CCCN32)c1OC (centres undefined)	0.3	4.0	1.2	-10.9	-2.9	6.1	nt	nt
COC(=O)c1c(NC(=O)COC(=O)CCNS(=O)(=O)c2ccc(NC(C)=O)cc2)sc(C)c1C	-3.6	-4.9	0.8	-8.8	2.7	11.1	nt	nt
